Measured values: ChEMBL document CHEMBL4725463, “Vinyl Sulfone-Based Inhibitors of Nonstructural Protein 2 Block the Replication of Venezuelan Equine Encephalitis Virus” (ACS Med Chem Lett, 2020)
pEC50: −log10 of the molar value.

Columns and labels:
[1] = Selectivity index, ratio of CC50 for cytotoxicity against human BE(2)-M17 cells to EC50 for antiviral activity against Venezuelan equine encephalitis virus TC-83 infected in human BE(2)-M17 cells; format: toxicity, cell-based; settings: read-out: Ratio CC50/EC50
[2] = Cytotoxicity against human SK-N-BE(2)-M17 cells; format: cell-based
[3] = test system: Venezuelan equine encephalitis virus; test: Antiviral activity against Venezuelan equine encephalitis virus TC-83 infected in mouse Neuro-2a cells pretreated with compound for 2 hrs followed by viral infection at MOI of 3.5 and measured after 7 hrs by immunostaining based confocal microscopic analysis; format: functional, organism-based; settings: strain TC-83, N2a
[4] = test system: Venezuelan equine encephalitis virus; test: Antiviral activity against Venezuelan equine encephalitis virus TC-83 infected in human BE(2)-M17 cells pretreated with compound for 2 hrs followed by viral infection at MOI of 1.2 and measured after 7 hrs by immunostaining based confocal microscopic analysis; format: functional, organism-based; settings: strain TC-83, SK-N-BE(2)-M17
[5] = Cytotoxicity against mouse N2a cells; format: cell-based
[6] = Selectivity index, ratio of CC50 for cytotoxicity against mouse Neuro-2a cells to EC50 for antiviral activity against Venezuelan equine encephalitis virus TC-83 infected in mouse Neuro-2a cells; format: toxicity, cell-based; settings: read-out: Ratio CC50/EC50
[7] = test system: Venezuelan equine encephalitis virus; test: Antiviral activity against Venezuelan equine encephalitis virus TC-83 infected in mouse cortical neurons at MOI of 0.04 after 20 hrs by immunostaining based confocal microscopic analysis; format: functional, organism-based, Cortical neuron; settings: strain TC-83, Cortical neurone
[8] = Selectivity index, ratio of CC50 for cytotoxicity against mouse cortical neurons to EC50 for antiviral activity against Venezuelan equine encephalitis virus TC-83 infected in mouse cortical neurons; format: toxicity; settings: read-out: Ratio CC50/EC50
[9] = Cytotoxicity against mouse cortical neurons; format: cell-based, Cortical neurone
[10] = target: Polyprotein P1234 (Venezuelan equine encephalitis virus) (UniProt P27282); test: Inhibition of recombinant VEEV nsP2 expressed in Escherichia coli BL21(DE3) using V12 as substrate at 0.9 uM after 24 hrs by discontinuous gel assay relative to control
Chain of Polyprotein P1234 (Venezuelan equine encephalitis virus) (P27282 whole entry): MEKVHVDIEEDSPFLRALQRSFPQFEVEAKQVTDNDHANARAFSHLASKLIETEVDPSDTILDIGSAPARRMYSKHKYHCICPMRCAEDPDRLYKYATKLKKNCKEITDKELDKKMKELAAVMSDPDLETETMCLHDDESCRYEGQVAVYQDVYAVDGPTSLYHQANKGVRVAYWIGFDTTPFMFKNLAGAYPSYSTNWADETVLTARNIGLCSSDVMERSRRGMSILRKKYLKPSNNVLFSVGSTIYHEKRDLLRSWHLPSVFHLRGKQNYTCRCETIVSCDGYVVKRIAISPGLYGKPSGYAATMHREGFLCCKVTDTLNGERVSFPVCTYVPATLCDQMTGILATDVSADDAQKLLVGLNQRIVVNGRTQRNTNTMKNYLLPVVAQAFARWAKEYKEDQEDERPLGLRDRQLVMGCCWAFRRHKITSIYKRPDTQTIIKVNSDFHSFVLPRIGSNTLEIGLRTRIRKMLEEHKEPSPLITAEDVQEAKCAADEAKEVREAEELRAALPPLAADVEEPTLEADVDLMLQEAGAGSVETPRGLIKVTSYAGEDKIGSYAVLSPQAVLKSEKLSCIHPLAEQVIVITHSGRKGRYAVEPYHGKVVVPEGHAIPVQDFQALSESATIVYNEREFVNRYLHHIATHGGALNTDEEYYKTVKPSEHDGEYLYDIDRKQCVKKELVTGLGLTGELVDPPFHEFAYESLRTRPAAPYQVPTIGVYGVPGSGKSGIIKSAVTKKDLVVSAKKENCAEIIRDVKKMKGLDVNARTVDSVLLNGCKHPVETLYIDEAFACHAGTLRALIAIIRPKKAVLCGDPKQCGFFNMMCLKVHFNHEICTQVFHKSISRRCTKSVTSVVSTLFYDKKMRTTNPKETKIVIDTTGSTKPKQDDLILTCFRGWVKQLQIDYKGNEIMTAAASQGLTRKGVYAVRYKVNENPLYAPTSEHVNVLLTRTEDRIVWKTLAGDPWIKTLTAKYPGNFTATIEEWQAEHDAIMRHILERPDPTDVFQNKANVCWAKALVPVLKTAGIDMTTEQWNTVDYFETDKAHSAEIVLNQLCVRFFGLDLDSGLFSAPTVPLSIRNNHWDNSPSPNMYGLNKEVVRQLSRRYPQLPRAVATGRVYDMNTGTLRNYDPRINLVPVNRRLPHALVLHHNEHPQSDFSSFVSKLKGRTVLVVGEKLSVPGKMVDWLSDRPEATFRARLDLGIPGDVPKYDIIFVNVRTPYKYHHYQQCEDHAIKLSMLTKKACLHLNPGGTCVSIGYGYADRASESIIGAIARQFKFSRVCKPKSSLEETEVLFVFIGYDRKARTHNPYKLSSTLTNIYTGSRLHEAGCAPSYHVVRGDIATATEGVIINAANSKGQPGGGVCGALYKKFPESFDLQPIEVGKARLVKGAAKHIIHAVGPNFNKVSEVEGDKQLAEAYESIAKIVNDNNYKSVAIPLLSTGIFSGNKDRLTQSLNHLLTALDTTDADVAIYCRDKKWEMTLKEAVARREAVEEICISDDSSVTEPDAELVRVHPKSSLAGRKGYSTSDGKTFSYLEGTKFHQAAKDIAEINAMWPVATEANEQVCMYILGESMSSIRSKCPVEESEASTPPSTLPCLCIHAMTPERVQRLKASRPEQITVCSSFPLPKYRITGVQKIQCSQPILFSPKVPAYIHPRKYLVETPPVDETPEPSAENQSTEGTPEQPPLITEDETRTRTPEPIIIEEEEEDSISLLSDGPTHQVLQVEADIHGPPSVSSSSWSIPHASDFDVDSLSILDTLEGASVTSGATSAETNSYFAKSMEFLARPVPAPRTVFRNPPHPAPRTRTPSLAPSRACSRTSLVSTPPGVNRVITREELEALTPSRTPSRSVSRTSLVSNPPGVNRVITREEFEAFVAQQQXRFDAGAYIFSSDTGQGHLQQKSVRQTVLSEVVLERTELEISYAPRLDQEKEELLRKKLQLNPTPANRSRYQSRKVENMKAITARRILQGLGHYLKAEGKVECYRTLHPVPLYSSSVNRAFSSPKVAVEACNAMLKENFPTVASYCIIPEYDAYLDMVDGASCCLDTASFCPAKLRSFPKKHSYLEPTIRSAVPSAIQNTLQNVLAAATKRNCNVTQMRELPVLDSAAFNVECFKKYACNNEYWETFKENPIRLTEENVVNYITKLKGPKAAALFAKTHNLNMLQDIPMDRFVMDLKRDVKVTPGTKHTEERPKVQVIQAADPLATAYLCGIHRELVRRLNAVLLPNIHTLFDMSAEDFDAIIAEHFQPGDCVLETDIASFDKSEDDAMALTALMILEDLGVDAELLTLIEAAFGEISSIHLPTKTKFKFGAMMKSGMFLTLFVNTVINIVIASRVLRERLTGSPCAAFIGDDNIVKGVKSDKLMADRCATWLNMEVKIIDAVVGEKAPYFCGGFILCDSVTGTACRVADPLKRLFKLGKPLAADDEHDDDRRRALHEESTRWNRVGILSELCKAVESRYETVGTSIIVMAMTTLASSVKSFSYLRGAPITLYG
Method in brief: (§1)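 Recombinant tag-free VEEV nsP2 (1 μM) was incubated with the V12 CFP-YFP FRET substrate (10 μM) and compound in 50 mM HEPES pH 7.4 for 24 h at room temperature. Compound was tested at 3.6 to 0.03 μM in 2-fold steps. Uncut and cleaved V12 were resolved on gel, and percentage inhibition was estimated at 0.9 μM.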

[11] = target: Polyprotein P1234 (Venezuelan equine encephalitis virus) (UniProt P27282); test: Inhibition of recombinant VEEV nsP2 expressed in Escherichia coli BL21(DE3) using V12 as substrate at 20 uM after 24 hrs by discontinuous gel assay relative to control
Method in brief: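 VEEV nsP2 (1 μM) was exposed to compound at 20 μM in the presence of 10 μM V12 CFP-YFP FRET substrate. Protease inactivation was judged by cleavage of V12.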

[12] = target: Polyprotein P1234 (Venezuelan equine encephalitis virus) (UniProt P27282); test: Inhibition of recombinant VEEV nsP2 expressed in Escherichia coli BL21(DE3) using V12 as substrate after 24 hrs by discontinuous gel assay; method in brief: as §1
[13] = Cytotoxicity against green monkey Vero C1008 cells; format: cell-based; settings: chlorocebus sabaeus
[14] = Cytotoxicity against human HeLa cells; format: cell-based
[15] = test system: Venezuelan equine encephalitis virus; test: Antiviral activity against Venezuelan equine encephalitis virus IC-SH3 infected in HeLa cells pretreated with compound for 2 hrs followed by viral infection at MOI of 0.1 and measured after 20 hrs by immunostaining based confocal microscopic analysis; format: functional, organism-based
[16] = test system: Venezuelan equine encephalitis virus; test: Antiviral activity against Venezuelan equine encephalitis virus IC-SH3 infected in VeroE6 cells pretreated with compound for 2 hrs followed by viral infection at MOI of 0.01 and measured after 20 hrs by immunostaining based confocal microscopic analysis; format: functional, organism-based; settings: IC-SH3, Vero C1008
[17] = Selectivity ratio of CC50 for cytotoxicity against green monkey VeroE6 cells to EC50 for antiviral activity against Venezuelan equine encephalitis virus IC-SH3 infected in VeroE6 cells; format: toxicity, cell-based; settings: read-out: Ratio CC50/EC50
[18] = Selectivity ratio of CC50 for cytotoxicity against human HeLa cells to EC50 for antiviral activity against Venezuelan equine encephalitis virus IC-SH3 infected in HeLa cells; format: toxicity, cell-based; settings: read-out: Ratio CC50/EC50
[19] = Cytotoxicity against green monkey Vero cells; format: cell-based; settings: chlorocebus sabaeus
[20] = test system: Venezuelan equine encephalitis virus; test: Antiviral activity against Venezuelan equine encephalitis virus Trinidad infected in HeLa cells at MOI of 0.1 after 20 hrs by immunostaining based confocal microscopic analysis; format: functional, organism-based
[21] = Selectivity index, ratio of CC50 for cytotoxicity against human HeLa cells to EC50 for antiviral activity against Venezuelan equine encephalitis virus Trinidad infected in HeLa cells; format: toxicity, cell-based; settings: read-out: Ratio CC50/EC50
[22] = Selectivity index, ratio of CC50 for cytotoxicity against african green monkey Vero cells to EC50 for antiviral activity against Venezuelan equine encephalitis virus Trinidad infected in Vero cells; format: toxicity, cell-based; settings: read-out: Ratio CC50/EC50
[23] = test system: Venezuelan equine encephalitis virus; test: Antiviral activity against Venezuelan equine encephalitis virus Trinidad infected in Vero cells at MOI of 0.01 after 20 hrs by immunostaining based confocal microscopic analysis; format: functional, organism-based

Structure (SMILES) | selectivity ratio [1] | CC50 [2] [µM] | pEC50 [3] | pEC50 [4] | CC50 [5] [µM] | selectivity ratio [6] | CC50 [13] [µM] | CC50 [14] [µM] | pEC50 [15] | pEC50 [16] | also measured
C[C@@H]1CC(C)(C)Nc2c(C(=O)N[C@H](/C=C/S(C)(=O)=O)Cc3ccccc3)cccc21 | > 5.4 | > 50 | 4.89 | 5.03 | > 50 | > 4 |  |  |  |  | 
CN1CCN(C)/C(=N\c2ccc([N+](=O)[O-])cc2C(=O)Nc2ccccc2)C1 | > 250 | > 2.25 | 7.70 | 8.00 | > 2.5 | > 125 |  |  |  |  | 
CC1=CC(C)(C)Nc2c(C(=O)N[C@@H](C)/C=C/S(C)(=O)=O)cccc21 | > 5 | > 25 | 5.47 | 5.35 | > 25 | > 7.3 |  |  |  |  | pEC50 [7]: 5.57; selectivity ratio [8]: > 9.7; CC50 [9]: > 25 µM; inhibition [10]: 59%; inhibition [11]: 100%; inhibition [12]: Dose-dependent effect
COC(=O)CCCNC(=O)c1cccc2c1NC(C)(C)C=C2C |  |  |  |  |  |  | > 30 | > 30 | < 4.52 | < 4.52 | 
COC(=O)/C=C/CNC(=O)c1cc(C)cc2c1NC(C)(C)C=C2C |  |  |  |  |  |  | > 30 | > 30 | 5.06 | 5.07 | selectivity ratio [17]: > 3.5; selectivity ratio [18]: > 4
COC(=O)CCCNC(=O)c1cccc2c1NCCC2 |  |  |  |  |  |  | > 30 | > 30 | < 4.52 | < 4.52 | 
C[C@@H]1CC(C)(C)Nc2c(C(=O)NC/C=C/S(C)(=O)=O)cccc21 | > 18 | > 25 | 5.70 | 5.85 | > 25 | > 12 |  |  |  |  | pEC50 [7]: 5.10; CC50 [19]: 30 µM; pEC50 [20]: 5.80; selectivity ratio [21]: > 19; selectivity ratio [8]: 6; selectivity ratio [22]: > 12; CC50 [9]: 48 µM; inhibition [10]: 39%; inhibition [11]: 100%; inhibition [12]: Dose-dependent effect; pEC50 [23]: 5.62
COC(=O)CCCNC(=O)c1cccc2c1NC(C)(C)C[C@H]2C |  |  |  |  |  |  | > 30 | > 30 | < 4.52 | < 4.52 | 
COC(=O)/C=C/CNC(=O)c1c[nH]c2ccc(Br)cc12 | 4 | 12 | 4.96 | 5.52 | > 25 | > 2 |  |  |  |  | 
CC1=CC(C)(C)Nc2c(C(=O)N[C@H](/C=C/S(C)(=O)=O)Cc3ccccc3)cccc21 | > 2 | > 38 | 4.89 | 4.77 | > 50 | > 4 |  |  |  |  | 
COC(=O)/C=C/CNC(=O)c1cccc2c1NCCC2 |  |  |  |  |  |  | > 30 | > 30 | 4.74 | < 4.52 | selectivity ratio [18]: > 2
CC1=CC(C)(C)Nc2c(C(=O)NC/C=C/S(C)(=O)=O)cccc21 | > 9 | 19.6 | 5.30 | 5.70 | 27 | > 5 |  |  |  |  | pEC50 [7]: 5.22; CC50 [19]: 30 µM; pEC50 [20]: 5.85; selectivity ratio [21]: > 22; selectivity ratio [8]: > 4; selectivity ratio [22]: 7; CC50 [9]: > 25 µM; pEC50 [23]: 5.30
COC(=O)CCCNC(=O)c1cc(C)cc2c1NC(C)(C)C=C2C |  |  |  |  |  |  | > 30 | > 30 | < 4.52 | < 4.52 | 
C[C@@H]1CC(C)(C)Nc2c(C(=O)N[C@@H](C)/C=C/S(C)(=O)=O)cccc21 | > 7.5 | > 25 | 5.43 | 5.48 | > 25 | > 7 |  |  |  |  | inhibition [10]: 71%; inhibition [11]: 100%; inhibition [12]: Dose-dependent effect
O=C(N[C@H](/C=C/S(=O)(=O)c1ccccc1)Cc1ccccc1)c1cccc2cccnc12 | 1 | 16 | 4.72 | 4.77 | 46 | > 2 |  |  |  |  | 
COC(=O)/C=C/CNC(=O)c1cccc2c1NC(C)(C)C[C@H]2C |  | 11 | 4.66 | < 4.60 | > 25 | > 1 | > 30 | > 30 | 5.92 | 5.09 | selectivity ratio [17]: > 4; selectivity ratio [18]: > 26
COC(=O)/C=C/CNC(=O)c1cccc2c1NC(C)(C)C=C2C | 1.5 | 18.1 | < 4.60 | 5.35 |  |  | 6.7 | > 30 | 6.22 | 5.19 | selectivity ratio [17]: > 5; selectivity ratio [18]: > 55
